From PubChem BioAssay
IDH1 R132H inh: inhibitors of IDH1 R132H reductase, primary screen, biochemical, plate reader, single point; inhibition, % at 10 µM; 70,000 compounds, 0.18% hits; diaphorase/resazurin fluorescence, 60 min; AID 624101, 2012; in the data active = inhibition above about 34%; inconclusive = no clear call, values can overlap the other calls; inactive = below about 11%;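 note: 0% = DMSO and 100% = no enzyme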
Target sequence (O75874 whole entry R132H): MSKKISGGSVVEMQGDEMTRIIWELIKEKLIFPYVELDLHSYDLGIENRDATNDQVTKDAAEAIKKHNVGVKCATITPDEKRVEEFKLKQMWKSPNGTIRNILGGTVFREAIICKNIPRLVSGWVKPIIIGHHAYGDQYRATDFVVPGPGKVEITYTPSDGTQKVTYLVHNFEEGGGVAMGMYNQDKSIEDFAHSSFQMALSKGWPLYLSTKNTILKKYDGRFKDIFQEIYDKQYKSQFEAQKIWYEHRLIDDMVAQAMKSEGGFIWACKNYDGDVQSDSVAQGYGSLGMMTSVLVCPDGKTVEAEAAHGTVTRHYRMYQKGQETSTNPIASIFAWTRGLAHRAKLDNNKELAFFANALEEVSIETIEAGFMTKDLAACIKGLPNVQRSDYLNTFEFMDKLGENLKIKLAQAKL
T cruzi growth-1: T. cruzi intracellular proliferation inhibitors, primary screen, cell-based, beta-gal Tulahuen parasites, NIH3T3 host, luminescence | T. cruzi beta-gal in NIH3T3, GalScreen luminescence, 90 h | inhibition, % at 8.34 µM | 77,000 compounds, 5.9% hits | AID 624255, 2012;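 active = mean inhibition above about 93%, with at least 55% of replicates each passing it, limit read from the data, passing the limit was not always enough; inconclusive = only one of those two conditions holds; inactive = neither condition holds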
KDM4C inh: inhibitors of GASC-1 (KDM4C) histone demethylase, primary screen, biochemical, single concentration HTS; Lysine-specific demethylase 4C (Homo sapiens), Q9H3R0; GST-KDM4C 2-372, H3K9me3 peptide, LANCE TR-FRET; inhibition, % at 12.5 µM; 96,000 compounds, 0.15% hits; AID 720574, 2013;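 active = mean replicate inhibition above about 25%, with at least 55% of replicates also reaching it, limit read from the data, passing the limit was not always enough; inconclusive = only one of those two conditions met; inactive = neither condition met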
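System – N-terminal GST-fused human GASC-1 (KDM4C) fragment, residues 2-372 · Input – enzyme final amount 10 nM · Technique – LANCE TR-FRET, Eu antibody, ULight-streptavidin, EDTA, ex 340 nm, em 618/671 nm · Medium – HEPES buffer, pH 7.5, plus ascorbate · Incubation – enzyme reaction 30 min, then detection 60 min, both room temperature · Reagent – H3K9me3 peptide with Fe(II)/2OG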
T cruzi growth-2: T. cruzi intracellular proliferation inhibitors, confirmation, cell-based, NIH3T3 host, beta-gal parasite, luminescence, cherry-pick; shares compounds with T cruzi growth-1; T. cruzi beta-gal in NIH3T3, GalScreen luminescence, 90 h; inhibition, % at 8.35 µM; 5,600 compounds, 72% hits; AID 651739, 2012;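 active = mean replicate inhibition above about 95% and at least 55% of replicates individually reaching it, limit read from the data; inconclusive = only one of the two criteria is met; inactive = neither criterion is met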
T cruzi growth-3: inhibitors of intracellular T. cruzi replication, confirmation, NIH3T3 host cells, beta-gal parasites, cherry-pick, set 2 | shares compounds with T cruzi growth-1 | T. cruzi beta-gal in NIH3T3, GalScreen luminescence, 90 h | inhibition, % at 2.09 µM | 5,600 compounds, 21% hits | AID 651740, 2012;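 active = mean inhibition above about 95%, with at least 55% of replicates also reaching it, limit read from the data; inconclusive = meets just one of the two conditions; inactive = meets neither condition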;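 note: plate controls were neutral control median for no effect and positive control median for full effect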
3T3 cytotox: cytotoxicity in mouse NIH/3T3 fibroblasts, confirmation, cytotoxicity control for T. cruzi proliferation inhibitor project, cell-based, cherry-pick, single point; shares compounds with T cruzi growth-1; NIH/3T3 viability, CellTiter-Glo ATP luminescence, 90 h; 5,600 compounds, 14% hits; cytotoxicity (signal decrease), % at 8.35 µM;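 active = mean signal decrease across replicates above about 35% based on untreated-well scatter, with enough replicates individually passing, limit read from the data; inconclusive = no rule stated though some were filed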;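 note: 0% = median of neutral control wells and 100% = median of positive control wells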
3T3 cytotox 2: NIH/3T3 fibroblast cytotoxicity, confirmation, cytotoxicity control, cell-based, cherry-pick, single point, set 2; NIH/3T3 viability, CellTiter-Glo ATP luminescence, 90 h; 5,600 compounds, 56% hits; shares compounds with T cruzi growth-1; inhibition, % at 24.9 µM;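 active = mean loss of cell viability signal at or above a set limit, and enough replicates individually reaching it; inconclusive = meets only the mean limit or only the replicate share; inactive = meets neither condition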;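 note: 0% = median of neutral control wells and 100% = median of positive control wells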
The depositor's hits bear a star; ? = inconclusive; . = no result shown. This is one part of a sample in which hits are shown more often than they occur.

SMILES	IDH1 R132H inh	T cruzi growth-1	KDM4C inh	T cruzi growth-2	T cruzi growth-3	3T3 cytotox	3T3 cytotox 2
C/C=C/c1ccc([C@@H]2[C@@H](CO)N3CCCCN(S(=O)(=O)c4ccc(OC)cc4)C[C@@H]23)cc1	.	76.2	-0.4	.	.	.	.
C[C@H]1CN([C@@H](C)CO)C(=O)c2cccc(NC(=O)Nc3ccc(F)cc3)c2O[C@H]1CN(C)C(=O)Nc1cccc2ccccc12	1.5	-12.7	-0.2	.	.	.	.
COc1cccc(NC(=O)CSC2CC(=O)N(c3cc(C)cc(C)c3)C2=O)c1 (stereo not given)	-0.3	.	.	.	.	.	.
O=C(Nc1ccccc1F)N1CCCCN2[C@H](CO)[C@H](c3ccc(-c4cccnc4)cc3)[C@H]2C1	.	47.4	-0.2	.	.	.	.
C[C@@H]1CN([C@H](C)CO)C(=O)c2cccc(NS(=O)(=O)c3ccccc3)c2O[C@@H]1CN(C)C(=O)Nc1ccc(C(F)(F)F)cc1	0.9	75.8	1.9	.	.	.	.
COCCN(C[C@H]1N[C@H](CO)[C@H]1c1ccc(-c2cccc(F)c2)cc1)C(C)=O	.	-51.9	0.6	.	.	.	.
Cn1cnc(S(=O)(=O)N2CC[C@@H]3[C@@H](CO)Nc4ccc(-c5ccc(F)cc5)cc4[C@@H]32)c1	.	?	1.1	105.2*	75.0	-26.4	-6.8
COc1cccc(NC(=O)Nc2ccc3c(c2)C(=O)N(C)C[C@@H](OC)[C@@H](C)CN(C)[C@H](C)CO3)c1	-0.3	-69.0	1.4	.	.	.	.
O=C(C[C@H]1C=C[C@H](NC(=O)C2CCOCC2)[C@@H](CO)O1)Nc1nccs1	.	.	-1.3	.	.	.	.
C[C@@H]1CN([C@@H](C)CO)C(=O)c2cc(NC(=O)Nc3ccc4c(c3)OCO4)ccc2O[C@H]1CN(C)Cc1ccc(-c2ccccc2)cc1	.	95.7*	-0.6	101.5*	91.4	32.5	81.9*
C[C@@H]1CN([C@@H](C)CO)S(=O)(=O)c2ccc(-c3cccnc3)cc2O[C@@H]1CN(C)C	-2.5	?	0.7	97.3*	91.9	7.9	10.5
CCCC#Cc1ccc2c(c1)O[C@@H](CN(C)Cc1cccnc1)[C@H](C)CN([C@@H](C)CO)S2(=O)=O	13.0	121.9*	0.8	99.2*	92.6	54.9*	106.8*
N#C[C@@H]1[C@H](c2ccc(C#CC3CCCC3)cc2)[C@@H](CO)N1C(=O)Nc1ccc(F)cc1	.	97.6*	-1.6	99.0*	94.6	2.2	106.6*
C[C@@H]1CN([C@@H](C)CO)S(=O)(=O)c2ccc(-c3ccncc3)cc2O[C@@H]1CN(C)Cc1cncnc1	-0.2	88.6	1.0	.	.	.	.
C[C@@H]1CN([C@@H](C)CO)C(=O)c2cc(NC(=O)C3CCCCC3)ccc2O[C@@H](C)CCCCO[C@H]1CN(C)S(=O)(=O)c1ccc(Cl)cc1	.	87.1	.	.	.	.	.
CCS(=O)(=O)N[C@H]1CC[C@@H](CC(=O)NCc2ccc(F)cc2)O[C@@H]1CO	-0.5	93.4	-0.7	.	.	.	.
C[C@H](CO)N1C[C@H](C)[C@@H](CN(C)Cc2ccccc2)OCCCC[C@H](C)Oc2ccc(NS(C)(=O)=O)cc2C1=O	2.7	99.0*	0.5	11.5	10.9	-7.6	-1.1
C[C@@H]1CN([C@@H](C)CO)S(=O)(=O)c2ccc(-c3ccccc3)cc2O[C@@H]1CN(C)C(=O)Nc1ccccc1F	.	-77.6	3.3	.	.	.	.
COc1ccccc1-c1ccc2c(c1)O[C@H](CN(C)C)[C@@H](C)CN([C@@H](C)CO)S2(=O)=O	-0.5	106.2*	-0.7	97.6*	35.5	13.2	46.4*
Cc1ccc(NC(=O)CSc2nc(C)cc(C(F)(F)F)n2)cc1	0.3	.	.	.	.	.	.
COc1cccc(-c2ccc3c(c2)O[C@@H](CN(C)C(=O)C2CC2)[C@H](C)CN([C@H](C)CO)S3(=O)=O)c1	.	70.8	-0.4	.	.	.	.
CN(C)CC(=O)Nc1ccc2c(c1)[C@H]1C[C@H](CC(=O)N3CCOCC3)O[C@H](CO)[C@H]1O2	0.0	56.6	-0.9	.	.	.	.
CNC[C@@H]1Oc2cc(C#Cc3ccc(OC)cc3)ccc2S(=O)(=O)N([C@H](C)CO)C[C@H]1C	0.6	103.1*	-3.5	106.9*	81.3	15.4	104.7*
COc1ccc(-c2ccc3c(c2)O[C@@H](CN(C)C(=O)Nc2ccccc2F)[C@H](C)CN([C@@H](C)CO)S3(=O)=O)cc1	0.5	73.2	-0.7	.	.	.	.
C[C@@H]1CCCCO[C@H](CN(C)C(=O)CCC(F)(F)F)[C@@H](C)CN([C@H](C)CO)C(=O)c2cc(NS(=O)(=O)c3ccc(Cl)cc3)ccc2O1	.	87.9	5.3	.	.	.	.
SMILES	IDH1 R132H inh	T cruzi growth-1	KDM4C inh	T cruzi growth-2	T cruzi growth-3	3T3 cytotox	3T3 cytotox 2
Cc1ccc(S(=O)(=O)Nc2ccc3c(c2)C(=O)N([C@H](C)CO)C[C@@H](C)[C@@H](CN(C)S(=O)(=O)c2ccc(C)cc2)OCCCC[C@H](C)O3)cc1	.	103.2*	-0.8	111.9*	?	-39.0	-3.2
C[C@@H]1CN([C@H](C)CO)C(=O)c2cccc(NC(=O)Nc3ccccc3)c2O[C@H]1CN(C)C(=O)Nc1ccc(F)cc1	-0.1	65.2	0.0	.	.	.	.
COc1cccc(C#Cc2ccc([C@H]3[C@@H](C#N)N(C(=O)c4ccccn4)[C@@H]3CO)cc2)c1	.	89.9	-1.5	.	.	.	.
CCC(=O)N1C[C@H](C)[C@H](OC)CN(C)C(=O)c2ccc(NC(=O)c3ccccc3)cc2OC[C@@H]1C	-0.3	71.6	-0.5	.	.	.	.
COCC#Cc1ccc2c(c1)O[C@H](CN(C)Cc1cccnc1)[C@@H](C)CN([C@H](C)CO)S2(=O)=O	1.4	83.2	1.5	.	.	.	.
C/C=C/c1ccc([C@@H]2[C@H](CO)N3CCCCN(C(=O)Nc4ccc(OC)cc4)C[C@@H]23)cc1	.	60.9	-3.1	.	.	.	.
C[C@@H]1CCCCO[C@@H](CN(C)C(=O)NC2CCCCC2)[C@H](C)CN([C@H](C)CO)C(=O)c2cc(NC(=O)Nc3ccc4c(c3)OCO4)ccc2O1	.	104.7*	1.8	104.7*	74.3	-0.8	-33.0
CN(C)CC(=O)Nc1ccc2c(c1)[C@H]1C[C@H](CC(=O)N3CCc4ccccc4C3)O[C@@H](CO)[C@H]1O2	-0.4	-5.4	-0.3	.	.	.	.
O=C(Cn1cnc2ccccc2c1=O)Nc1ccc(I)cc1	0.1	.	.	.	.	.	.
C[C@H]1CN([C@@H](C)CO)C(=O)c2cc(C#CCN(C)C)cnc2O[C@H]1CN(C)C(=O)NC1CCCCC1	-1.7	-29.4	3.8	.	.	.	.
C/C=C/c1ccc2c(c1)O[C@@H](CN(C)C(=O)Nc1cccc(F)c1)[C@H](C)CN([C@H](C)CO)S2(=O)=O	-2.6	-102.0	-1.0	.	.	.	.
